Values after ≈ are worked out from the molar mass of the structure shown. Active and inactive are the calls of the source. The calls are words filed in the database; no cut-off is given here.
Assays:
Acetyl-CoA carboxylase 2 [1] = biological target: T1, Acetyl-CoA carboxylase 2 (Homo sapiens, UniProt O00763); experiment: Inhibition of recombinant human N-terminal His6-tagged ACC2 expressed in baculovirus infected Sf9 insect cells using acetyl-CoA as substrate preincubated for 60 mins followed by substrate addition and measured after 30 mins Rapidfire-Mass spectrometry
Outline: (§1)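 Human ACC1 or ACC2 from baculovirus-infected SF-9 cells (27 °C, 3 days), purified and dialyzed. Compound in DMSO diluted in 50 mM HEPES pH 7.5, 10 mM MgCl₂, 10 mM tripotassium citrate, 2 mM DTT, 0.001% fatty acid-free BSA. Enzyme and compound preincubated 60 min at room temperature. Substrate added: 50 mM KHCO₃, ATP, acetyl-CoA. Reaction ran 30 min at room temperature.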

Acetyl-CoA carboxylase 1 [2] = biological target: T2, Acetyl-CoA carboxylase 1 (Homo sapiens, UniProt Q13085); experiment: Inhibition of recombinant human N-terminal His6-tagged ACC1 expressed in baculovirus infected Sf9 insect cells using acetyl-CoA as substrate preincubated for 60 mins followed by substrate addition and measured after 30 mins Rapidfire-Mass spectrometry; outline: as §1
[3] = Inhibition of fatty acid synthesis in human HCT-116 cells assessed as reduction in [14C] acetic acid uptake preincubated for 60 mins followed by [14C]acetic acid addition and measured after 2 hrs by topcount scintillation counting method; assay type: functional, cell-based
Outline: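 HCT-116 cells, 50,000/well, cultured overnight in RPMI with 10% FBS and penicillin/streptomycin at 37 °C, 5% CO₂. Compound added in RPMI with 0.1% fatty acid-free BSA for 60 min. Then 0.1 μCi/well [¹⁴C]acetic acid for 2 h at 37 °C. Cells washed with PBS and radioactivity counted. DMSO wells set as 0%; 100 nM reference inhibitor as 100%. IC50 is the mean of duplicates with 95% CI.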

Acetyl-CoA carboxylase 1 [4] = biological target: T2, Acetyl-CoA carboxylase 1; experiment: Inhibition of recombinant human N-terminal His6-tagged ACC1 expressed in baculovirus infected Sf9 insect cells at 10 uM using acetyl-CoA as substrate preincubated for 60 mins followed by substrate addition and measured after 30 mins Rapidfire-Mass spectrometry relative to control; details: time 90.0 min
Acetyl-CoA carboxylase 2 [5] = biological target: T1, Acetyl-CoA carboxylase 2; experiment: Inhibition of recombinant human N-terminal His6-tagged ACC2 expressed in baculovirus infected Sf9 insect cells at 10 uM using acetyl-CoA as substrate preincubated for 60 mins followed by substrate addition and measured after 30 mins Rapidfire-Mass spectrometry relative to control; details: time 90.0 min
[6] = Solubility of compound in pH 6.8 buffer; assay type: physicochemical
Outline: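 Solubility measured at pH 6.8.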

Homo sapiens = species: Homo sapiens; experiment: Selectivity ratio of IC50 for inhibition of recombinant human N-terminal His6-tagged ACC2 expressed in baculovirus infected Sf9 insect cells to IC50 for inhibition of recombinant human N-terminal His6-tagged ACC1 expressed in baculovirus infected Sf9 insect cells
[7] = Permeability of compound at pH 5 by PAMPA; assay type: ADME; details: read-out: permeability
[8] = Oral bioavailability in ICR mouse at 1 mg/kg; assay type: ADME, organism-based; details: in vivo
Outline: (§2)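 Male ICR mice, n = 3. Doses: 0.1 mg/kg i.v. and 1 mg/kg p.o. AUC covers 0–8 h.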

[9] = AUC (0 to 8 hrs) in ICR mouse at 0.1 mg/kg, iv or 1 mg/kg, po; assay type: ADME, organism-based; set-up: dose 1 mg/kg; details: in vivo; outline: as §2
[10] = Lipophilicity, log D of compound; assay type: physicochemical; details: octanol/water
[11] = Permeability of compound at pH 7.4 by PAMPA; assay type: ADME; details: read-out: permeability
[12] = Solubility of compound in pH 1.2 buffer; assay type: physicochemical
[13] = Metabolic stability in human liver microsomes; assay type: ADME, Microsome; details: read-out: Stabilty
[14] = Metabolic stability in mouse liver microsomes; assay type: ADME, Microsome; details: read-out: Stabilty
Cytochrome P450 2C9 = Cytochrome P450 2C9 (Homo sapiens, UniProt P11712); experiment: Inhibition of CYP2C9 (unknown origin) relative to control; assay type: ADME
Cytochrome P450 2C8 = biological target: T3, Cytochrome P450 2C8 (Homo sapiens, UniProt P10632); experiment: Inhibition of CYP2C8 (unknown origin) relative to control; assay type: ADME
T3 sequence (P10632 whole entry): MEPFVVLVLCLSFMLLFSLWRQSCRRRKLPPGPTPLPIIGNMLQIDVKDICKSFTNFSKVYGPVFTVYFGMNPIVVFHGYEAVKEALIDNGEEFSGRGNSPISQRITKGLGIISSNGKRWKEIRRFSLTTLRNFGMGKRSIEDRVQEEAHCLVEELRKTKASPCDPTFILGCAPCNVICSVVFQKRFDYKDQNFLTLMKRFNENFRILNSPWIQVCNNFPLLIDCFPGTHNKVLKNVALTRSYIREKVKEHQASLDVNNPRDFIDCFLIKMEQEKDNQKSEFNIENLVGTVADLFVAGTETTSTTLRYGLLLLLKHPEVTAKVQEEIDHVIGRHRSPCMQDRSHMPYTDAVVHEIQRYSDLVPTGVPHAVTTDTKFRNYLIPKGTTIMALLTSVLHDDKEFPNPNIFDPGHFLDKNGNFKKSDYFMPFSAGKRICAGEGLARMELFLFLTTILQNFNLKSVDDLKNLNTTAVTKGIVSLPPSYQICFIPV

Mus musculus = experiment: Inhibition of fatty acid synthesis in human HCT-116 cells xenografted BALB/cA Jc1 nu/nu mouse assessed as reduction in malonyl-CoA concentration in tumor at 100 mg/kg, po administered as single dose measured after 2 to 16 hrs by RPLC-MS/MS analysis; assay type: functional, organism-based; details: time 2-16 hrs
Outline: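 Female BALB/cA Jcl-nu/nu mice, 6 weeks old, carrying s.c. hind-flank HCT-116 xenografts (cells in HBSS with Matrigel). Mice randomized by tumor volume. Single oral dose of 100 mg/kg in 0.5% methyl cellulose, or vehicle. Tumors collected 2 and 16 h after dosing, snap-frozen and pulverized under liquid N₂. Malonyl-CoA measured by RPLC-MS/MS against a calibration curve with [¹³C₃]-malonyl-CoA as internal standard.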

Sequence of Cytochrome P450 2C9 (P11712 whole entry): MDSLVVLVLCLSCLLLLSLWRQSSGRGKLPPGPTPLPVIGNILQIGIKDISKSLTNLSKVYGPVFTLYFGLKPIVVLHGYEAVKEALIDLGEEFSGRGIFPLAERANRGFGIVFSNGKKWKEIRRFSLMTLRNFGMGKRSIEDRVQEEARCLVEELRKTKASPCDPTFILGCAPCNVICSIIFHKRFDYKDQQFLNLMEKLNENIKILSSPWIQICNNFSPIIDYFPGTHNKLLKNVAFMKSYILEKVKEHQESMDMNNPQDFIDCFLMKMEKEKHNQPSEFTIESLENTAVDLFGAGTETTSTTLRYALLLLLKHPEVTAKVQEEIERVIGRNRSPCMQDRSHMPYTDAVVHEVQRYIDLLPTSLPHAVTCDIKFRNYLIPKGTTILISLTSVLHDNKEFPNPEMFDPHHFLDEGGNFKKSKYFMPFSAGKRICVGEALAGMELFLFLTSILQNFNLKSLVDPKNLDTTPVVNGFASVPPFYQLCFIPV

Compound	IC50 (Acetyl-CoA carboxylase 2 [1]) [nM]	IC50 (Acetyl-CoA carboxylase 1 [2]) [nM]	IC50 [3] [nM]	solubility [6] [µg/mL]	other results
CC(=O)NC(C)c1ccc(OCc2ccc(Oc3cccc(OCC4CC4)c3)cc2F)cc1 (centres undefined)	> 10000	69	63	–	–
CC(=O)NC(C)c1ccc(OCc2ccc(Oc3cccc(OCC4CC4)c3)nc2)cc1 (centres undefined)	> 10000	790	900	–	–
CCCOc1ccc(Oc2ccc(-c3ccc(C(C)NC(C)=O)cc3)cc2)cc1 (centres undefined)	–	–	–	–	inhibition (Acetyl-CoA carboxylase 1 [4]): 50%; inhibition (Acetyl-CoA carboxylase 2 [5]): 51%
CC(=O)NC(C)c1ccc(OCc2c(F)cc(Oc3cccc(OCC4CC4)c3)cc2F)nn1 (centres undefined)	> 10000	31	110	2.3 (≈ 4.9 µM)	–
CCCCOc1cccc(Oc2ccc(-c3ccc(C(C)NC(C)=O)cc3)cc2)c1 (centres undefined)	210	120	–	–	–
CC(=O)NC(C)c1ccc(-c2ccc(Oc3cccc(OCC4CC4)c3)cc2)cc1 (centres undefined)	150	60	–	–	Ratio IC50 (Homo sapiens): 2.5
COCCc1ccc(Oc2ccc(-c3ccc(C(C)NC(C)=O)cc3)cc2)cc1 (centres undefined)	> 30000	–	–	–	inhibition (Acetyl-CoA carboxylase 1 [4]): 49%; inhibition (Acetyl-CoA carboxylase 2 [5]): 6%
CC(=O)NC(C)c1ccc(OCc2ccc(Oc3cccc(OCC4CC4)c3)cc2)cc1 (centres undefined)	> 10000	220	420	–	–
CC(=O)NC(C)c1ccc(OCc2c(F)cc(Oc3cccc(OCC4CC4)c3)cc2F)cc1 (centres undefined)	> 10000	15	9.7	< 0.21	Papp [7]: 34.6 ×10⁻⁶ cm/s; bioavailability [8]: 31.1%; AUC(0-t) [9]: 1580 ng·h/mL; logD [10]: 5.01; Papp [11]: 11.1 ×10⁻⁶ cm/s; solubility [12]: < 0.23 µg/mL; microsomal CLint [13]: 30 µL/min/mg; microsomal CLint [14]: 36 µL/min/mg; inhibition (INH) (Cytochrome P450 2C9): -22.7%; inhibition (INH) (Cytochrome P450 2C8): 31.4%
CC(=O)NC(C)c1ccc(OCc2c(F)cc(Oc3cccc(OCC4CC4)c3)cc2F)cn1 (centres undefined)	> 10000	38	70	1.5 (≈ 3.2 µM)	–
CC(=O)NC(C)c1cnc(OCc2c(F)cc(Oc3cccc(OCC4CC4)c3)cc2F)cn1 (centres undefined)	> 10000	89	180	0.46 (≈ 0.98 µM)	–
CC(=O)NC(C)c1ccc(OCc2ccc(Oc3cccc(OCC4CC4)c3)cn2)cc1 (centres undefined)	> 10000	1200	> 1000	–	–
CCCc1ccc(Oc2ccc(-c3ccc(C(C)NC(C)=O)cc3)cc2)cc1 (centres undefined)	–	–	–	–	inhibition (Acetyl-CoA carboxylase 1 [4]): 38%; inhibition (Acetyl-CoA carboxylase 2 [5]): 11%
COCCc1cccc(Oc2ccc(-c3ccc(C(C)NC(C)=O)cc3)cc2)c1 (centres undefined)	98	130	–	–	–
CC(=O)NC(C)c1ccc(Oc2ccc(Oc3cccc(OCC4CC4)c3)cc2)cc1 (centres undefined)	20	39	–	–	–
CC(=O)NC(C)c1ccc(OCc2c(F)cc(Oc3cccc(OCC4CC4)c3)cc2F)nc1 (centres undefined)	> 10000	17	24	< 0.23	Papp [7]: 66.2 ×10⁻⁶ cm/s; bioavailability [8]: 70.5%; AUC(0-t) [9]: 5350 ng·h/mL; logD [10]: 4.82; Papp [11]: 68.3 ×10⁻⁶ cm/s; inhibition (Mus musculus): Active; solubility [12]: < 0.23 µg/mL; microsomal CLint [13]: 12 µL/min/mg; microsomal CLint [14]: 17 µL/min/mg; inhibition (INH) (Cytochrome P450 2C9): -13.8%; inhibition (INH) (Cytochrome P450 2C8): 32%
